What is called MIC50 is the lowest concentration that inhibits either 50% of growth or 50% of the strains tested, depending on the study. A word on the MIC80: it is the lowest concentration that inhibits either 80% of growth or 80% of the strains tested, depending on the study. The term MIC denotes the least concentration at which growth counts as inhibited.

Active and inactive are the calls of the source. No cut-off for these calls is given here.

Results on three compounds are retold here after ChEMBL document CHEMBL4354800, “Amphiphilic nebramine-based hybrids Rescue legacy antibiotics from intrinsic resistance in multidrug-resistant Gram-negative bacilli” (Eur J Med Chem, 2019).

The test system of assay [1] is Pseudomonas aeruginosa. Description: Potentiation of minocycline-induced antimicrobial activity against MDR/XDR Pseudomonas aeruginosa isolate 91433 devoid of GyrA Thr83Ile mutant assessed as minocycline MIC50 incubated for 18 hrs by broth microdilution method (reference value: 16 microg/ml). Format: functional. Conditions: isolate 91433, 18 h.
In assay [2] the test system is Pseudomonas aeruginosa. Description: Potentiation of minocycline-induced antimicrobial activity against MDR/XDR Pseudomonas aeruginosa isolate PA260-97103 harboring GyrA Thr83Ile mutant assessed as minocycline MIC80 incubated for 18 hrs by broth microdilution method (reference value: 32 microg/ml). Format: functional. The settings on record: isolate PA260-97103, 18 h. For orientation: Dilution methods test growth across graded concentrations, often in twofold steps.

The subject of assay [3] is Acinetobacter baumannii. The experiment in a line: Synergistic antibacterial activity against multidrug-resistant Acinetobacter baumannii AB027 assessed as fractional inhibitory concentration index in presence of minocycline incubated for 18 hrs by broth dilution method. Format: functional.
Assay [4] concerns Acinetobacter baumannii. The experiment in a line: Synergistic antibacterial activity against multidrug-resistant Acinetobacter baumannii AB031 assessed as fractional inhibitory concentration index in presence of rifampicin incubated for 18 hrs by broth dilution method. Format: functional.
Assay [5] relates to Pseudomonas aeruginosa. The experiment in a line: Potentiation of minocycline-induced antibacterial activity against wild type Pseudomonas aeruginosa PAO1 assessed as fold reduction in minocycline MIC at 7.5 uM incubated for 18 hrs by broth microdilution method. Format: functional. Put shortly: (§1)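 Antibiotic MIC determined by CLSI broth microdilution (MHB, 5 × 10^5 CFU/mL, 18 h, 37 °C), once alone and once with a fixed concentration of the adjuvant. Potentiation is the ratio of the antibiotic MIC alone to its MIC in the presence of the adjuvant.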

The subject of assay [6] is Acinetobacter baumannii. Description: Antimicrobial activity against multidrug-resistant Acinetobacter baumannii AB030 incubated for 18 hrs by broth dilution method. Conditions: AB030, 18 h. Format: functional. The gist of the method:
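Broth microdilution per CLSI: overnight cultures set to 0.5 McFarland in saline, diluted 1:50 in Mueller-Hinton broth to a final 5 × 10^5 CFU/mL, added to 2-fold serial dilutions, incubated 18 h at 37 °C; MIC is the lowest concentration without visible turbidity, confirmed at 590 nm.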

For assay [7], the system named is Pseudomonas aeruginosa. The experiment in a line: Potentiation of rifampicin-induced antimicrobial activity against MDR/XDR Pseudomonas aeruginosa isolate 91433 devoid of GyrA Thr83Ile mutant assessed as rifampicin MIC80 incubated for 18 hrs by broth microdilution method (reference value: 16 microg/ml). Conditions: isolate 91433, 18 h. Format: functional.
The test system of assay [8] is Pseudomonas aeruginosa. Description: Potentiation of minocycline-induced antibacterial activity against MDR/XDR Pseudomonas aeruginosa isolate 101243 devoid of GyrA T83I mutant assessed as fold reduction in minocycline MIC at 7.5 uM incubated for 18 hrs by broth microdilution method. Format: functional.
The subject of assay [9] is Acinetobacter baumannii. The experiment in a line: Potentiation of rifampicin-induced antibacterial activity against multidrug-resistant Acinetobacter baumannii 110193 assessed as fold reduction in rifampicin MIC at 7.5 uM incubated for 18 hrs by broth dilution method. Format: functional. Put shortly:
(§2)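 CLSI broth microdilution. Overnight cultures were set to 0.5 McFarland in saline, diluted 1:50 in Mueller-Hinton broth to a final 5 × 10^5 CFU/mL, and incubated 18 h at 37 °C against 2-fold antibiotic dilutions. A fixed adjuvant level was present throughout. MIC = lowest concentration with no visible turbidity, confirmed at 590 nm. Potentiation = fold drop in antibiotic MIC versus antibiotic alone.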

In assay [10] the test system is Pseudomonas aeruginosa. The experiment in a line: Potentiation of moxifloxacin-induced antibacterial activity against MDR/XDR Pseudomonas aeruginosa isolate 100036 harboring GyrA T83I mutant assessed as fold reduction in moxifloxacin MIC at 7.5 uM incubated for 18 hrs by broth microdilution method. Format: functional. The gist of the method:
as §2

For assay [11], the system named is Pseudomonas aeruginosa. The experiment in a line: Potentiation of moxifloxacin-induced antibacterial activity against MDR/XDR Pseudomonas aeruginosa isolate PA260-97103 harboring GyrA T83I mutant assessed as fold reduction in moxifloxacin MIC at 7.5 uM incubated for 18 hrs by broth microdilution method. Format: functional. The gist of the method:
as §2

Assay [12] has as its system Pseudomonas aeruginosa. The experiment in a line: Potentiation of rifampicin-induced antibacterial activity against MDR/XDR Pseudomonas aeruginosa isolate 91433 devoid of GyrA T83I mutant assessed as fold reduction in rifampicin MIC at 7.5 uM incubated for 18 hrs by broth microdilution method. Format: functional. Put shortly: as §2
Assay [13] concerns Pseudomonas aeruginosa. Description: Potentiation of rifampicin-induced antibacterial activity against wild type Pseudomonas aeruginosa PAO1 assessed as fold reduction in rifampicin MIC at 4.1 uM incubated for 18 hrs by broth microdilution method. Format: functional. The gist of the method:
as §2

Assay [14] relates to Acinetobacter baumannii. Description: Synergistic antibacterial activity against multidrug-resistant Acinetobacter baumannii AB92247 assessed as fractional inhibitory concentration index in presence of minocycline incubated for 18 hrs by broth dilution method. Format: functional.
For assay [15], the system named is Escherichia coli. Description: Potentiation of rifampicin-induced antibacterial activity against Escherichia coli ATCC 25922 assessed as fold reduction in rifampicin MIC at 2.0 uM incubated for 18 hrs by broth dilution method. Format: functional. The gist of the method:
as §1

The subject of assay [16] is Pseudomonas aeruginosa. The experiment in a line: Antimicrobial activity against XDR Pseudomonas aeruginosa isolate PA264 infected in Galleria mellonella larvae assessed as survival rate at 50 mg/kg co-administered with 50 mg/kg rifampicin at 2 hrs post-inoculation measured after 18 hrs relative to control. Format: functional. Put shortly: (§3)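 G. mellonella larvae were injected with ~5 CFU of P. aeruginosa PA264 (10 µL of 5 × 10^2 CFU/mL in PBS) and held 2 h at 37 °C. A single 10 µL injection followed: monotherapy or rifampicin + compound (25+25, 50+50 or 75+75 mg/kg), with PBS as control. Larvae kept at 37 °C were scored every 6 h to 24 h; dead = no response to touch. n = 30 (two runs of 15); Kaplan-Meier.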

The subject of assay [17] is Acinetobacter baumannii. The experiment in a line: Potentiation of minocycline-induced antibacterial activity against multidrug-resistant Acinetobacter baumannii AB92247 assessed as fold reduction in minocycline MIC at 4.1 uM incubated for 18 hrs by broth dilution method. Format: functional.
In assay [18] the test system is Pseudomonas aeruginosa. The experiment in a line: Antimicrobial activity against XDR Pseudomonas aeruginosa isolate PA264 infected in Galleria mellonella larvae assessed as survival rate at 50 mg/kg co-administered with 50 mg/kg rifampicin at 2 hrs post-inoculation measured after 24 hrs relative to control. Format: functional. Put shortly: as §3
Assay [19] has as its system Acinetobacter baumannii. Description: Potentiation of rifampicin-induced antibacterial activity against multidrug-resistant Acinetobacter baumannii AB110193 assessed as fold reduction in rifampicin MIC at 4.1 uM incubated for 18 hrs by broth dilution method. Format: functional. Put shortly:
as §2

The test system of assay [20] is Pseudomonas aeruginosa. Description: Potentiation of rifampicin-induced bactericidal activity in MDR/XDR Pseudomonas aeruginosa isolate PA259-96918 harboring GyrA T83I mutant assessed as decrease in viable bacterial count at 1 ug/ml incubated for 8 hrs in presence of 1 ug/ml rifampicin by time kill curve assay. Format: functional, organism-based. The gist of the method:
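Time-kill assay against XDR P. aeruginosa PA259. Overnight culture adjusted to 0.5 McFarland in saline, diluted 1:50 in LB. Incubated at 37 °C for 24 h with rifampicin and adjuvant, alone or combined at various concentrations. Aliquots taken at intervals, serially diluted in PBS and plated on LB agar. Colonies counted after 20 h at 37 °C. Untreated cells as control.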

The test system of assay [21] is Pseudomonas aeruginosa. Description: Potentiation of ciprofloxacin-induced antibacterial activity against MDR/XDR Pseudomonas aeruginosa isolate 100036 harboring GyrA T83I mutant assessed as fold reduction in ciprofloxacin MIC at 9 uM incubated for 18 hrs by broth microdilution method. Format: functional.
Assay [22] concerns Pseudomonas aeruginosa. Description: Potentiation of ciprofloxacin-induced antibacterial activity against MDR/XDR Pseudomonas aeruginosa isolate PA262-101856 harboring GyrA T83I mutant assessed as fold reduction in ciprofloxacin MIC at 9 uM incubated for 18 hrs by broth microdilution method. Format: functional.

Turning to `COc1c(N2C[C@@H]3CCCN(CCCCCCCCCCCCO[C@@H]4[C@@H](O)[C@H](N)C[C@H](N)[C@H]4O[C@H]4O[C@H](CN)[C@@H](O)C[C@H]4N)[C@@H]3C2)c(F)cc2c(=O)c(C(=O)O)cn(C3CC3)c12.Cl.Cl.Cl.Cl.Cl`, the MIC50 in assay [1] came to 0.5 µg/mL. For the same compound, the MIC80 in assay [2] was found to be 1 µg/mL; in [7], 0.13 µg/mL. Moreover, the “fractional inhibitory concentration index (FICI)” value is listed as more than 1 in [3] and 0.04 in assay [4]. For the same compound, the “fold change (FC)” value in [5] worked out at 8; in [8], 16; in assay [9], 32; in [10], 16; in [11], 64; in assay [12], 128. The compound also showed an MIC in assay [6] of more than 16 µg/mL.
In the case of `Cl.Cl.Cl.Cl.Cl.NC[C@H]1O[C@H](O[C@H]2[C@H](OCCCCCCCCCCCCN3CCN(c4cc5c(cc4F)c(=O)c(C(=O)O)cn5C4CC4)CC3)[C@@H](O)[C@H](N)C[C@@H]2N)[C@H](N)C[C@@H]1O`, the “fold change (FC)” value is “>=256” in assay [13], 128 in assay [15], 2 in assay [17] and 64 in [19]. In addition, the “fractional inhibitory concentration index (FICI)” value in [14] was determined as 0.531. The survival at 50 mg/kg worked out at 60% in assay [16] and 33% in assay [18]. The outcome in assay [20] was Active.
For the compound `Cl.Cl.Cl.Cl.Cl.Cl.NC[C@H]1O[C@H](O[C@H]2[C@H](OCCCCCCCCCCN3CCN(Cc4cccc5ccccc45)CC3)[C@@H](O)[C@H](N)C[C@@H]2N)[C@H](N)C[C@@H]1O`, the “fold change (FC)” value in assay [21] and in assay [22] was 8 each time.
